In ChEMBL document CHEMBL2384939, “Synthesis of pyrazolo[1,5-a]pyrimidine linked aminobenzothiazole conjugates as potential anticancer agents” (Bioorg Med Chem Lett, 2013):
The source made the active and inactive calls. The calls are words filed in the database; no cut-off is given here.

How the values were obtained:
[1] = system: NCI-H460; assay: Cytotoxicity against human NCI-H460 cells after 48 hrs by MTT assay; format: functional; conditions: NCI-H460, 48 h
[2] = system: T47D; assay: Cytotoxicity against human T47D cells after 48 hrs by MTT assay; format: functional
[3] = Cytotoxicity against human EKVX cells after 48 hrs by MTT assay; format: functional
[4] = system: BT-549; assay: Cytotoxicity against human BT549 cells after 48 hrs by MTT assay; format: functional; conditions: BT-549, 48 h
[5] = system: A549; assay: Cell cycle arrest at human A549 cells assessed as accumulation at G0/G1 phase at 2 uM after 48 hrs by propidium iodide-staining-based FACS flow cytometric analysis (reference value: 81.33%); format: functional
[6] = system: CCRF-CEM; assay: Cytotoxicity against human CCRF-CEM cells after 48 hrs by MTT assay; format: functional
[7] = system: ACHN; assay: Cytotoxicity against human ACHN cells after 48 hrs by MTT assay; format: functional, cell-based
Outline: (§1)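 MTT assay: […] were plated in DMEM with 10% FBS and incubated for 24 h at 37 °C under CO2. Compounds diluted in culture medium were added alongside a vehicle control for 48 h. MTT (10 µl of a 5 mg/ml stock) was added for a further 4 h. The supernatant was then removed, the formazan dissolved in DMSO, and absorbance read at 540 nm. IC50 was derived.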

[8] = system: A549; assay: Induction of apoptosis in human A549 cells assessed as reduction of Cdk1 expression at 2 uM after 48 hrs by Western blot analysis; format: functional, cell-based
Outline: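 5×10^5 A549 cells grown 24 h, then treated with 2 µM compound for 48 h. Lysis in ice-cold RIPA with protease inhibitors, protein by Bradford, 50 µg per lane on 12% SDS-PAGE, PVDF transfer. Probed overnight at 4 °C with mouse monoclonal anti-Cdk1, β-actin as loading control, chemiluminescent detection.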

[9] = system: SF-295; assay: Cytotoxicity against human SF295 cells after 48 hrs by MTT assay; format: functional; conditions: SF-295, 48 h
[10] = system: MDA-MB-468; assay: Cytotoxicity against human MDA-MB-468 cells after 48 hrs by MTT assay; format: functional; conditions: MDA-MB-468, 48 h
[11] = system: SK-OV-3; assay: Cytotoxicity against human SKOV3 cells after 48 hrs by MTT assay; format: functional; conditions: SK-OV-3, 48 h
[12] = system: SF-539; assay: Cytotoxicity against human SF539 cells after 48 hrs by MTT assay; format: functional; conditions: SF-539, 48 h
[13] = system: A549; assay: Cell cycle arrest at human A549 cells assessed as accumulation at S phase at 1 uM after 48 hrs by propidium iodide-staining-based FACS flow cytometric analysis (reference value: 4.48%); format: functional
[14] = system: IGROV-1; assay: Cytotoxicity against human IGROV1 cells after 48 hrs by MTT assay; format: functional; conditions: IGROV-1, 48 h
[15] = system: MCF7; assay: Cytotoxicity against human MCF7 cells after 48 hrs by MTT assay; format: functional, cell-based; conditions: MCF7, 48 h; outline: as §1
[16] = system: A549; assay: Cell cycle arrest at human A549 cells assessed as accumulation at G2/M phase at 1 uM after 48 hrs by propidium iodide-staining-based FACS flow cytometric analysis (reference value: 13.17%); format: functional
[17] = system: 786-0; assay: Cytotoxicity against human 786-0 cells after 48 hrs by MTT assay; format: functional; conditions: 786-0, 48 h
[18] = system: SK-MEL-2; assay: Cytotoxicity against human SK-MEL-2 cells after 48 hrs by MTT assay; format: functional; conditions: SK-MEL-2, 48 h
[19] = system: NCI-H23; assay: Cytotoxicity against human NCI-H23 cells after 48 hrs by MTT assay; format: functional; conditions: NCI-H23, 48 h
[20] = system: HCT-116; assay: Cytotoxicity against human HCT116 cells after 48 hrs by MTT assay; format: functional; conditions: HCT-116, 48 h
[21] = system: TK-10; assay: Cytotoxicity against human TK10 cells after 48 hrs by MTT assay; format: functional; conditions: TK-10, 48 h
[22] = system: A549; assay: Induction of apoptosis in human A549 cells assessed as cytoplasmic condensation at 2 uM after 48 hrs by Hoechst staining assay; format: functional, cell-based
Outline: (§2)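 A549 cells (10,000 per 18-mm coverslip) grown 24 h, then given 2 µM compound for 48 h, with 0.001% DMSO vehicle and roscovitine controls. Hoechst 33258 (0.5 mg/mL) in 4% paraformaldehyde was added for 30 min. Randomly chosen fields were imaged by fluorescence microscopy and apoptotic cells scored manually by cytoplasmic condensation, apoptotic bodies and nuclear fragmentation.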

[23] = system: M14; assay: Cytotoxicity against human M14 cells after 48 hrs by MTT assay; format: functional; conditions: M14, 48 h
[24] = system: A549; assay: Cell cycle arrest at human A549 cells assessed as accumulation at sub G1 phase at 1 uM after 48 hrs by propidium iodide-staining-based FACS flow cytometric analysis (reference value: 1.02%); format: functional
[25] = system: HOP-62; assay: Cytotoxicity against human HOP62 cells after 48 hrs by MTT assay; format: functional; conditions: HOP-62, 48 h
[26] = system: A549; assay: Cell cycle arrest at human A549 cells assessed as accumulation at sub G1 phase at 2 uM after 48 hrs by propidium iodide-staining-based FACS flow cytometric analysis (reference value: 1.02%); format: functional
[27] = system: SF-268; assay: Cytotoxicity against human SF268 cells after 48 hrs by MTT assay; format: functional; conditions: SF-268, 48 h
[28] = system: NCI-H226; assay: Cytotoxicity against human NCI-H226 cells after 48 hrs by MTT assay; format: functional; conditions: NCI-H226, 48 h
[29] = system: A549; assay: Cell cycle arrest at human A549 cells assessed as accumulation at G0/G1 phase at 1 uM after 48 hrs by propidium iodide-staining-based FACS flow cytometric analysis (reference value: 81.33%); format: functional
[30] = system: OVCAR-8; assay: Cytotoxicity against human OVCAR8 cells after 48 hrs by MTT assay; format: functional; conditions: OVCAR-8, 48 h
[31] = system: A549; assay: Cell cycle arrest at human A549 cells assessed as accumulation at G2/M phase at 2 uM after 48 hrs by propidium iodide-staining-based FACS flow cytometric analysis (reference value: 13.17%); format: functional
[32] = system: A549; assay: Induction of apoptosis in human A549 cells assessed as formation of apoptotic bodies at 2 uM after 48 hrs by Hoechst staining assay; format: functional, cell-based; outline: as §2
[33] = system: A549; assay: Cell cycle arrest at human A549 cells assessed as accumulation at S phase at 2 uM after 48 hrs by propidium iodide-staining-based FACS flow cytometric analysis (reference value: 4.48%); format: functional
[34] = system: SN12C; assay: Cytotoxicity against human SN12C cells after 48 hrs by MTT assay; format: functional
[35] = system: RXF 393; assay: Cytotoxicity against human RXF393 cells after 48 hrs by MTT assay; format: functional; conditions: RXF 393, 48 h
[36] = system: A549; assay: Cytotoxicity against human A549 cells after 48 hrs by MTT assay; format: functional, cell-based; conditions: A549, 48 h; outline: as §1
[37] = system: SR; assay: Cytotoxicity against human SR cells after 48 hrs by MTT assay; format: functional
[38] = system: SNB-75; assay: Cytotoxicity against human SNB75 cells after 48 hrs by MTT assay; format: functional; conditions: SNB-75, 48 h
[39] = system: OVCAR-3; assay: Cytotoxicity against human OVCAR3 cells after 48 hrs by MTT assay; format: functional; conditions: OVCAR-3, 48 h
[40] = system: NCI-H322M; assay: Cytotoxicity against human NCI-H322M cells after 48 hrs by MTT assay; format: functional

SMILES: COc1cc(-c2cc(C(=O)Nc3nc4ccccc4s3)nc3cc(-c4ccccc4)nn23)cc(OC)c1OC
- GI50 [1]: 29 µM
- GI50 [2]: 21.4 µM
- GI50 [3]: 42 µM
- GI50 [4]: 6.3 µM
- Activity [5]: 32.18%
- GI50 [6]: 54 µM
- GI50 [7]: 45.7 µM
- IC50 [7]: 4.36 µM
- Activity [8]: Active
- GI50 [9]: 10.6 µM
- GI50 [10]: 13.9 µM
- GI50 [11]: 12.5 µM
- GI50 [12]: 1.3 µM
- Activity [13]: 5.9%
- GI50 [14]: 56 µM
- GI50 [15]: 22.4 µM
- IC50 [15]: 2.88 µM
- Activity [16]: 40.05%
- GI50 [17]: 2.5 µM
- GI50 [18]: 11.2 µM
- GI50 [19]: 11.5 µM
- GI50 [20]: 4.5 µM
- GI50 [21]: 11.9 µM
- Activity [22]: Active
- GI50 [23]: 2.3 µM
- Activity [24]: 11.77%
- GI50 [25]: 9.8 µM
- Activity [26]: 9.05%
- GI50 [27]: 4.5 µM
- GI50 [28]: 27 µM
- Activity [29]: 42.29%
- GI50 [30]: 5.3 µM
- Activity [31]: 52.45%
- Activity [32]: Active
- Activity [33]: 6.32%
- GI50 [34]: 85 µM
- GI50 [35]: 6.2 µM
- IC50 [36]: 2.01 µM
- GI50 [37]: 19.7 µM
- GI50 [38]: 2.7 µM
- GI50 [39]: 13.3 µM
- GI50 [40]: 67.5 µM

SMILES: O=C(Nc1nc2ccccc2s1)c1cc(-c2ccc(F)cc2)n2nc(-c3ccccc3)cc2n1
- GI50 [1]: 2.1 µM
- GI50 [2]: 3.3 µM
- GI50 [3]: 6.6 µM
- GI50 [4]: 2 µM
- Activity [5]: 28.75%
- GI50 [6]: 1.8 µM
- GI50 [7]: 2.2 µM
- IC50 [7]: 3.46 µM
- Activity [8]: Active
- GI50 [9]: 4.1 µM
- GI50 [10]: 5.1 µM
- GI50 [11]: 2.3 µM
- GI50 [12]: 2.6 µM
- Activity [13]: 6.1%
- GI50 [14]: 4.3 µM
- GI50 [15]: 5.2 µM
- IC50 [15]: 2.29 µM
- Activity [16]: 44.54%
- GI50 [17]: 2.1 µM
- GI50 [18]: 3.1 µM
- GI50 [19]: 2.8 µM
- GI50 [20]: 2.7 µM
- GI50 [21]: 2.4 µM
- Activity [22]: Active
- GI50 [23]: 3.1 µM
- Activity [24]: 4.01%
- GI50 [25]: 2.2 µM
- Activity [26]: 3.75%
- GI50 [27]: 3.8 µM
- GI50 [28]: 6.3 µM
- Activity [29]: 35.34%
- GI50 [30]: 2.1 µM
- Activity [31]: 64.7%
- Activity [32]: Active
- Activity [33]: 6.8%
- GI50 [34]: 6.4 µM
- GI50 [35]: 2.5 µM
- GI50 [36]: 2.7 µM
- IC50 [36]: 1.94 µM
- GI50 [37]: 3.9 µM
- GI50 [38]: 1.7 µM
- GI50 [39]: 1.9 µM
- GI50 [40]: 5.8 µM
